Data taken from ChEMBL document CHEMBL1141798, “Antitubercular constituents from the stem wood of Cinnamomum kotoense” (2005).
Converted amounts (≈) assume the structure as drawn.

System: Mycobacterium tuberculosis
Assay: Antitubercular activity against Mycobacterium tuberculosis 90-221387
Format: functional
Method in brief: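 Agar proportion method on Middlebrook 7H10 with OADC; compounds serially diluted into molten agar (50-56 °C) to final 100 to 0.8 µg/mL. Inoculum from colonies in 7H9 broth, adjusted to McFarland no. 1, diluted 10-2; 33 µL spotted per quadrant. Incubated 35 °C, 10% CO2, 2 weeks; MIC = lowest concentration completely inhibiting growth.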

First: CC(=O)c1ccc(C)o1
Second: O=C(O)c1ccc(O)c(O)c1 [PROTOCATECHUIC ACID]
The MIC of the first is 2-fold lower: 323 µM (≈ 40 µg/mL) for the first, 649 µM (≈ 100 µg/mL) for the second.

First: COc1cc(OC)c2c(c1)O[C@H](c1ccc(O)c(OC)c1)[C@H](O)C2
Second: COc1cc([C@H]2OC[C@H]3[C@@H]2CO[C@@H]3c2cc(OC)c(O)c(OC)c2)cc(OC)c1O (racemic) [SYRINGARESINOL]
The MIC of the first is 1.6-fold lower: 151 µM (≈ 50.1 µg/mL) for the first, 239 µM (≈ 100 µg/mL) for the second.

Compared with `O=Cc1ccc(O)cc1` [4-HYDROXYBENZALDEHYDE], `COc1cc(C=O)ccc1O` [VANILLIN] is 4.5-fold lower in MIC: 369 µM (≈ 45 µg/mL) for the first, 82.2 µM (≈ 12.5 µg/mL) for the second.

Going from `O=C(O)c1ccccc1` [BENZOIC ACID] to `COc1cc(C=O)cc(OC)c1O` [SYRINGALDEHYDE], the MIC falls from 328 µM (≈ 40 µg/mL) to 137 µM (≈ 25 µg/mL) (2.4-fold).

First: CCCCCCCCCCCC(=O)O [DODECANOATE]
Second: C=C1OC(=O)/C(=C/CCCCCCCCCCCCC)[C@@H]1O [ISOOBTUSILACTONE A]
The MIC of the first is 2.8-fold higher: 62.5 µM (≈ 12.5 µg/mL) for the first, 22.5 µM (≈ 6.93 µg/mL) for the second.

Compared with `CCCCCCCCCCCCCCCCCCCCCCCCCCCC(O)O` [KOTODIOL], `CCCCCCCCCCCCC/C=C1/C(=O)O[C@@]2(C)O[C@H](CCCCCCCCCCCCC)O[C@@H]12` [KOTOLACTONE A] is 2.9-fold lower in MIC: 117 µM (≈ 50.1 µg/mL) for the first, 40.1 µM (≈ 20.9 µg/mL) for the second.

Compared with `C#CCCCCCCCCC/C=C1/C(=O)O[C@@H](C)[C@H]1O` [LINCOMOLIDE B], `CO[C@H]1/C=C/O[C@@]2(C)Oc3c(C)c(O)c4c(O)c(c(/C=N/N5CCN(C)CC5)c(O)c4c3C2=O)NC(=O)/C(C)=C\C=C\[C@H](C)[C@H](O)[C@@H](C)[C@@H](O)[C@@H](C)[C@H](OC(C)=O)[C@@H]1C` [RIFAMPIN] is 42-fold lower in MIC: 10.2 µM (≈ 2.83 µg/mL) for the first, 0.24 µM (≈ 0.198 µg/mL) for the second.
